From ChEMBL document CHEMBL4823259, “Bufadienolides from the Eggs of the Toad Bufo bufo gargarizans and Their Antimelanoma Activities” (J Nat Prod, 2021)
pIC50: −log10 of the molar value. Activity calls are given as the source filed them. No cut-off for these calls is given here.

Key:
[1] = test system: SK-MEL; experiment: Cytotoxicity against human SK-MEL cells assessed as reduction in cell viability measured after 48 hrs by MTT assay; type: functional, cell-based
Outline: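 MTT assay: SK-MEL-1 cells (DMEM, 10% FBS, 37 °C, 5% CO2) seeded 10⁴/well for 24 h, then exposed to a range of concentrations for 48 h; MTT added for 4 h at 37 °C, formazan dissolved in DMSO, absorbance 570 nm. IC50 as mean ± SD, three independent experiments.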

[2] = test system: SK-MEL; experiment: Anti-melanoma activity against human SK-MEL cells xenografted in yolk of zebra fish at 10 uM measured after 48 hrs by CM-Dil staining based fluorescence microscopic analysis; type: functional, cell-based
Outline: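 SK-MEL-1 cells prelabelled with CM-DiI (2 μM) microinjected into superficial yolk near perivitelline space of 2 dpf zebrafish embryos; treated 48 h at 28.5 °C; CM-DiI fluorescence of tumour mass imaged by fluorescence microscopy in immobilized fish. Sorafenib (0.5 μM) positive control.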

[3] = test system: SK-MEL; experiment: Induction of apoptosis in human SK-MEL cells assessed as increase in cleaved PARP level at 0.1 to 0.5 uM incubated for 48 hrs by Western blot analysis; type: functional, cell-based; settings: dose 0.1-0.5 µM
Outline: (§1)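 SK-MEL-1 cells seeded 3 × 10⁵/well for 24 h, treated 48 h; lysed in RIPA buffer with protease and phosphatase inhibitors 15 min at 4 °C; 20 μg protein by SDS-PAGE, PVDF transfer, PARP immunoblot with ECL detection; β-actin loading control. Sorafenib (10 μM) positive control.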

[4] = organism: Danio rerio; experiment: Antiangiogenic activity in transgenic Tg(fli1:GFP) zebra fish embryo assessed as reduction in intersegmental blood vessels at 20 uM measured at 48 hrs postfertilization by fluorescence microscopy; type: functional, organism-based
Outline: (§2)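 Tg:Fli1-GFP embryos selected at 12 hpf, 30 per well, 28.5 °C in E3 medium, exposed to compound (20 μM); chorions broken at 24 hpf; at 48 hpf ISVs and angiogenic sprouts counted by fluorescence microscopy. Sorafenib (1 μM) positive control; mean, SD; one-way ANOVA with Tukey post hoc test.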

[5] = Toxicity in zebra fish larvae assessed as death at 100 uM measured at 48 hpf by stereomicroscopic analysis; parameters: species or system Danio rerio; settings: zebrafish, 48 h
Outline: (§3)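 Zebrafish larvae at 48 hpf, kept at 28.5 °C in E3 medium, treated with compound; survival and pathological changes (e.g. pericardial edema) checked by stereomicroscope every 12 h.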

[6] = Toxicity in zebra fish larvae assessed as pericardial edema at 100 uM measured at 48 hpf by stereomicroscopic analysis; parameters: species or system Danio rerio; settings: zebrafish, 48 h; outline: as §3
[7] = organism: Danio rerio; experiment: Antiangiogenic activity in transgenic Tg(fli1:GFP) zebra fish embryo assessed as reduction in angiogenic sprouts at 20 uM measured at 48 hrs postfertilization by fluorescence microscopy; type: functional, organism-based; outline: as §2
[8] = Toxicity in zebra fish larvae assessed as curved tail at 100 uM measured at 48 hpf by stereomicroscopic analysis; parameters: species or system Danio rerio; settings: zebrafish, 48 h; outline: as §3
[9] = Toxicity in zebra fish larvae at 100 uM measured at 48 hpf by stereomicroscopic analysis; parameters: species or system Danio rerio; settings: zebrafish, 48 h; outline: as §3
[10] = test system: SK-MEL; experiment: Induction of apoptosis in human SK-MEL cells assessed as increase in cleaved PARP level at 10 uM incubated for 48 hrs by Western blot analysis; type: functional, cell-based
Outline: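 SK-MEL-1 cells (DMEM, 10% FBS, 37 °C, 5% CO2) were seeded at 3 × 10⁵/well for 24 h, then treated for 48 h. They were lysed in RIPA buffer with PMSF, orthovanadate, DTT and phosphatase inhibitor for 15 min at 4 °C, and protein was quantified by BCA. 20 μg was run on SDS-PAGE and blotted to PVDF, with primary antibody overnight at 4 °C and secondary 1 h at room temperature. Detection was by ECL, with β-actin as loading control.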

[11] = test system: SK-MEL; experiment: Anti-melanoma activity against human SK-MEL cells xenografted in yolk of zebra fish at 0.5 uM measured after 48 hrs by CM-Dil staining based fluorescence microscopic analysis; type: functional, cell-based
Outline: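 SK-MEL-1 cells were prestained with CM-DiI (2 μM) and microinjected into the superficial yolk near the perivitelline space of 2 dpf zebrafish. Embryos were kept in E3 medium, treated for 48 h at 28.5 °C, then immobilized. CM-DiI fluorescence was imaged by fluorescence microscopy alongside bright field, and the melanoma area was outlined.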

[12] = target: Vascular endothelial growth factor receptor 2 (Danio rerio) (UniProt Q5GIT4); experiment: Inhibition of VEGFR2 mediated angiogenesis in transgenic Tg(flk1:GFP) zebra fish embryo at 20 uM measured at 48 hrs postfertilization by fluorescence microscopy
Vascular endothelial growth factor receptor 2 (Danio rerio), sequence (Q5GIT4 whole entry): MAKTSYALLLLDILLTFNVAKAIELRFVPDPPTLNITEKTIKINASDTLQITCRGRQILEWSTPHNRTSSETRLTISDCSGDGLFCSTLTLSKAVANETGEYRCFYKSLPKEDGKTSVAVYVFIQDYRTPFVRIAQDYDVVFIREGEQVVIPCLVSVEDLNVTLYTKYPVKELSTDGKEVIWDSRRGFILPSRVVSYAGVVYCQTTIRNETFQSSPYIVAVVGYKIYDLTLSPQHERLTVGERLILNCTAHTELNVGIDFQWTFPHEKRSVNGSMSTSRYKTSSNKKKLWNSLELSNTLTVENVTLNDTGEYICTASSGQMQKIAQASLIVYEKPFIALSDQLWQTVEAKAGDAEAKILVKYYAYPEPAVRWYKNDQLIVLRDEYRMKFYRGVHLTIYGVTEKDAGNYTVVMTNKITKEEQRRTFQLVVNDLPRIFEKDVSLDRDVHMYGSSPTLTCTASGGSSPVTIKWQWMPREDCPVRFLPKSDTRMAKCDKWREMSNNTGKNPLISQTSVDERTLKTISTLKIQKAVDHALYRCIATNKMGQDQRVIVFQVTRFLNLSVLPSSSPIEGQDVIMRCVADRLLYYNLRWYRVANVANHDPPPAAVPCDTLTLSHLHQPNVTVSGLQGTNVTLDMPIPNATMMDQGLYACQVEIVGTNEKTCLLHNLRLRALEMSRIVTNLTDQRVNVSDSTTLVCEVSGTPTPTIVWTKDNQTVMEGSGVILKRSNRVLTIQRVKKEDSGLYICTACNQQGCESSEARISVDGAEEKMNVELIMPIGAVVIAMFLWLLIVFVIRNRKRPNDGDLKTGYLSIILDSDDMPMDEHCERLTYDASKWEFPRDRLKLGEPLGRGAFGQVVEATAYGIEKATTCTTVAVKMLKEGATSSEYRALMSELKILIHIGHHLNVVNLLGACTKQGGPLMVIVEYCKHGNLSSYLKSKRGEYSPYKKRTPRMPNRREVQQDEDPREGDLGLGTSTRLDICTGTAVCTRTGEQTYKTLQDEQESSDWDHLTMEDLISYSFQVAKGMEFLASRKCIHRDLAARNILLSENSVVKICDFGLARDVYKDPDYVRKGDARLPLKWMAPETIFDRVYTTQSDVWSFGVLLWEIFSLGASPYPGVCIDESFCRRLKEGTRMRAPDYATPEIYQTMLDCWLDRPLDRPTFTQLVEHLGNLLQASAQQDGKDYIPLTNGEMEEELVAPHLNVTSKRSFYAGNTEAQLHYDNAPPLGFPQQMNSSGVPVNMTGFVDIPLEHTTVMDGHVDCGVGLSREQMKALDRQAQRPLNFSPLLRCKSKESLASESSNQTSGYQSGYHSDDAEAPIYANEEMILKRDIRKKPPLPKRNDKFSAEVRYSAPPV
Outline: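 Tg:Flk1-GFP (VEGFR2 reporter) embryos treated from 12 hpf at 20 μM, 28.5 °C in E3 medium; chorions removed at 24 hpf; ISV and sprout numbers counted at 48 hpf under fluorescence microscope. Sorafenib (1 μM) positive control; one-way ANOVA, Tukey post hoc test.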

[13] = test system: SK-MEL; experiment: Induction of apoptosis in human SK-MEL cells assessed as increase in cleaved PARP level at 0.2 to 0.8 uM incubated for 48 hrs by Western blot analysis; type: functional, cell-based; settings: dose 0.2-0.8 µM; outline: as §1
[14] = test system: SK-MEL; experiment: Induction of apoptosis in human SK-MEL cells assessed as increase in cleaved PARP level at 0.5 to 1 uM incubated for 48 hrs by Western blot analysis; type: functional, cell-based; settings: dose 0.5-1 µM; outline: as §1

`C[C@]12CC[C@@H]3[C@H]4CC[C@H](O)C[C@@]4(O)CC[C@H]3[C@@]1(O)CC[C@@H]2c1ccc(=O)oc1` showed a pIC50 [1] of 6.55.

In the case of `C[C@]12CC[C@H](O)C[C@@]1(O)CC[C@@H]1[C@@H]2CC[C@]2(C)[C@@H](c3ccc(=O)oc3)CC[C@]12O` [TELOCINOBUFAGIN], the Activity [2] was “Active”, the Activity [3] was “Active” and the Activity [4] was “inactive”. For the same compound, the pIC50 [1] was 7.30, the Activity [5] was “Toxic” and the Activity [6] was “Toxic”. For the same compound, the Activity [7] was “inactive” and the Activity [8] was “Toxic”.

With `C[C@]12CC[C@H](O)C[C@@]1(O)CC[C@@H]1[C@@H]2CC[C@]2(C)[C@@H](c3ccc(=O)oc3)[C@@H](O)C[C@]12O` the Activity [4] was “inactive”, the pIC50 [1] was 6.15 and the Activity [7] was “inactive”. The Activity [9] was “Non-Toxic”.

For `CNC(=O)c1cc(Oc2ccc(NC(=O)Nc3ccc(Cl)c(C(F)(F)F)c3)cc2)ccn1` [SORAFENIB], the Activity [10] was “inactive”, the pIC50 [1] was 5.00 and the Activity [11] was “Active”.

With `C[C@]12CC[C@@H]3C4=C(C[C@H]3[C@@]1(O)CC[C@@H]2c1ccc(=O)oc1)C(=O)C=CCC4` the Activity [4] was “inactive”, the pIC50 [1] was 5.48 and the Activity [5] was “Toxic”. For the same compound, the Activity [6] was “Toxic”, the Activity [7] was “inactive” and the Activity [8] was “Toxic”.

For `C[C@]12CC[C@H]3[C@@H](CC[C@]4(O)C[C@@H](O)CC[C@]34C=O)[C@@]1(O)CC[C@@H]2c1ccc(=O)oc1`, the Activity [12] was “inactive”, the Activity [4] was “Active” and the pIC50 [1] was 7.02. The Activity [6] was “Toxic”, the Activity [13] was “inactive” and the Activity [7] was “Active”.

For `C[C@]12CC[C@@H]3[C@H]4CC[C@H](O)C[C@@]4(O)CC[C@H]3[C@]13O[C@@H]3C[C@@H]2c1ccc(=O)oc1`, the Activity [4] was “inactive”, the pIC50 [1] was 5.44 and the Activity [5] was “Toxic”. The Activity [6] was “Toxic”, the Activity [7] was “inactive” and the Activity [8] was “Toxic”.

With `C[C@]12CC[C@H]3[C@@H](CC[C@]4(O)C[C@@H](O)CC[C@]34O)[C@@]1(O)CC[C@@H]2c1ccc(=O)oc1` the Activity [12] was “inactive”, the Activity [4] was “Active” and the pIC50 [1] was 6.04. The Activity [14] was “inactive”, the Activity [7] was “Active” and the Activity [9] was “Non-Toxic”.

For `C[C@]12CC[C@H]3[C@@H](CC[C@]4(O)C[C@@H](O)CC[C@]34C(=O)O)[C@@]1(O)CC[C@@H]2c1ccc(=O)oc1`, the Activity [4] was “inactive”, the pIC50 [1] was 6.54 and the Activity [7] was “inactive”. For the same compound, the Activity [9] was “Non-Toxic”.
